Measurements taken from ChEMBL document CHEMBL2331436, “Antimicrobial phenolics and unusual glycerides from Helichrysum italicum subsp. microphyllum” (2013).
In brackets after ≈: the same amount, converted by molar mass.

Columns and labels:
Type in all cases: functional
Staphylococcus aureus [1] = experiment: Antibacterial activity against Staphylococcus aureus RN4220 overexpressing MsrA macrolide efflux protein after 18 hrs by MTT assay; conditions: RN4220, 18 h
Outline: (§1)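 MIC by broth microdilution in Mueller-Hinton broth with 20 mg/L Ca2+ and 10 mg/L Mg2+. Strains were grown overnight on nutrient agar at 37 °C. Agents were dissolved in DMSO, diluted in broth to a 512 mg/L stock, and serially diluted to a final 128−0.25 range with inoculum. Plates ran in duplicate for 18 h at 37 °C, then […] methanolic MTT for 30 min, scored by blue colour.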

Staphylococcus aureus [2] = experiment: Antibacterial activity against epidemic methicillin-resistant Staphylococcus aureus EMRSA-15 after 18 hrs by MTT assay; conditions: EMRSA-15, 18 h; outline: as §1
Staphylococcus aureus [3] = experiment: Antibacterial activity against Staphylococcus aureus ATCC 25923 after 18 hrs by MTT assay; conditions: ATCC 25923, 18 h
Outline: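 Strain grown overnight at 37 °C on nutrient agar before assay. MIC by broth microdilution in Mueller-Hinton broth with 20 mg/L Ca2+ and 10 mg/L Mg2+. Agents in DMSO, diluted in MHB to a 512 mg/L stock, then serially diluted to a final 128−0.25 […]. Duplicates, 18 h at 37 °C, then 5 mg/L methanolic MTT for 30 min; colour read-out.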

Staphylococcus aureus [4] = experiment: Antibacterial activity against Staphylococcus aureus XU212 overexpressing TetK tetracycline efflux pump after 18 hrs by MTT assay; conditions: XU212, 18 h; outline: as §1
Staphylococcus aureus [5] = experiment: Antibacterial activity against Staphylococcus aureus 1199B overexpressing NorA pump after 18 hrs by MTT assay; outline: as §1
Staphylococcus aureus [6] = experiment: Antibacterial activity against epidemic methicillin-resistant Staphylococcus aureus EMRSA-16 after 18 hrs by MTT assay; conditions: EMRSA-16, 18 h; outline: as §1

SMILES | MIC (Staphylococcus aureus [1]) [µg/mL] | MIC (Staphylococcus aureus [2]) [µg/mL] | MIC (Staphylococcus aureus [3]) [µg/mL] | MIC (Staphylococcus aureus [4]) [µg/mL] | MIC (Staphylococcus aureus [5]) [µg/mL] | MIC (Staphylococcus aureus [6]) [µg/mL]
CCC(C)C(=O)C(C)c1oc(=O)c(C)c(O)c1C (stereo unspecified) [MICROPYRONE] | 128 (≈ 507 µM) | > 128 | > 128 | > 128 | > 128 | 128 (≈ 507 µM)
C=C(COC(C)=O)[C@H]1Cc2cc(C(C)=O)ccc2O1 | > 128 | > 128 | > 128 | > 128 | > 128 | > 128
CCc1c(C)oc(=O)c(C(C)c2c(O)c(CC=C(C)C)c(O)c(C(C)=O)c2O)c1O (stereo unspecified) | 128 (≈ 307 µM) | 128 (≈ 307 µM) | 64 (≈ 154 µM) | > 128 | 128 (≈ 307 µM) | 128 (≈ 307 µM)
CCn1cc(C(=O)O)c(=O)c2cc(F)c(N3CCNCC3)cc21 [NORFLOXACIN] | 0.5 (≈ 1.57 µM) | 0.5 (≈ 1.57 µM) | 0.5 (≈ 1.57 µM) | 8 (≈ 25.1 µM) | 32 (≈ 100 µM) | 128 (≈ 401 µM)
COC(=O)/C=C/c1ccc(OC/C=C(\C)CCC=C(C)C)cc1 | > 128 | > 128 | > 128 | > 128 | > 128 | > 128
CCc1oc(OC)c(Cc2c(O)c(CC=C(C)C)c(O)c(C(C)=O)c2O)c(=O)c1C [METHYLARZANOL] | > 128 | > 128 | > 128 | > 128 | > 128 | > 128
CCCc1oc(=O)c(C(c2ccccc2)c2c(O)c(CC=C(C)C)c(O)c(C(C)=O)c2O)c(O)c1C(C)C (stereo unspecified) | 2 (≈ 3.84 µM) | 6 (≈ 11.5 µM) | 8 (≈ 15.4 µM) | 4 (≈ 7.68 µM) | 16 (≈ 30.7 µM) | 8 (≈ 15.4 µM)
C=C(COC(=O)CCCCCCCC)[C@H]1Cc2cc(C(C)=O)ccc2O1 [NONANOYLBITALIN A] | > 128 | > 128 | > 128 | > 128 | > 128 | > 128
CCc1oc(=O)c(Cc2c(O)c(C)c(CC)oc2=O)c(O)c1C [HELIPYRONE] | 12 (≈ 37.5 µM) | > 128 | 64 (≈ 200 µM) | > 128 | > 128 | 128 (≈ 400 µM)
COC(=O)/C=C\c1ccc(OC/C=C(\C)CCC=C(C)C)cc1 | > 128 | > 128 | > 128 | > 128 | > 128 | > 128
C=C(COC(=O)CCC(C)C)[C@H]1Cc2cc(C(C)=O)ccc2O1 | > 128 | > 128 | > 128 | > 128 | > 128 | > 128
C=C(COC(=O)CC)[C@H]1Cc2cc(C(C)=O)ccc2O1 [PROPANOYLBITALIN A] | > 128 | > 128 | > 128 | > 128 | > 128 | > 128
CCCc1oc(=O)c(C(C)c2c(O)c(CC=C(C)C)c(O)c(C(C)=O)c2O)c(O)c1C(C)C (stereo unspecified) | 32 (≈ 69.8 µM) | 32 (≈ 69.8 µM) | 128 (≈ 279 µM) | 128 (≈ 279 µM) | 32 (≈ 69.8 µM) | 128 (≈ 279 µM)
C=C(COC(=O)C(C)CC)[C@H]1Cc2cc(C(C)=O)ccc2O1 (stereo partly specified) | > 128 | > 128 | > 128 | > 128 | > 128 | > 128
C=C(COC(=O)CCCCCCC/C=C\CCCCCCCC)[C@H]1Cc2cc(C(C)=O)ccc2O1 [OLEOYLBITALIN A] | > 128 | > 128 | > 128 | > 128 | > 128 | > 128
CCc1oc(=O)c(Cc2c(O)c(CC=C(C)C)c(O)c(C(C)=O)c2O)c(O)c1C [ARZANOL] | 2 (≈ 4.97 µM) | 4 (≈ 9.94 µM) | 1 (≈ 2.48 µM) | 4 (≈ 9.94 µM) | 1 (≈ 2.48 µM) | 2 (≈ 4.97 µM)
CCc1oc(=O)c(Cc2c(O)c3c(c(C(C)=O)c2O)OC(C)(C)CC3)c(O)c1C [CYCLOARZANOL A] | 32 (≈ 79.5 µM) | 128 (≈ 318 µM) | 32 (≈ 79.5 µM) | 128 (≈ 318 µM) | 128 (≈ 318 µM) | > 128
C=C(COC(=O)C(C)C)[C@H]1Cc2cc(C(C)=O)ccc2O1 | > 128 | > 128 | > 128 | > 128 | > 128 | > 128
CCc1oc(=O)c(Cc2c(O)c(C(C)=O)c(O)c3c2OC(C)(C)CC3)c(O)c1C [CYCLOARZANOL B] | > 128 | > 128 | > 128 | > 128 | > 128 | > 128
CCCCCC(=O)C(c1c(O)c(CC=C(C)C)c(O)c(C(C)=O)c1O)c1c(O)c(CC)c(C)oc1=O (stereo unspecified) | 8 (≈ 16 µM) | 16 (≈ 32 µM) | 8 (≈ 16 µM) | 16 (≈ 32 µM) | 16 (≈ 32 µM) | 8 (≈ 16 µM)
CCc1oc(=O)c(Cc2c(O)c(CC=C(C)C)c(O)c(C(C)=O)c2O)c(O)c1CC | 2 (≈ 4.8 µM) | 2 (≈ 4.8 µM) | 1 (≈ 2.4 µM) | 16 (≈ 38.4 µM) | 1 (≈ 2.4 µM) | 2 (≈ 4.8 µM)
